# Measurements from different studies.
# Protocols differ between the studies behind these lines.
# ADRA1A: Alpha-1A adrenergic receptor (ADRA1A, Homo sapiens, UniProt P35348)
# SQLE: Squalene monooxygenase (SQLE, Homo sapiens, UniProt Q14534)
# Tspo: Translocator protein (Tspo, Rattus norvegicus, UniProt P16257)
SMILES,target,assay,system,setting,Ki [µM]
Cc1cc(Oc2ncccc2CN2CCN(c3ccccc3Cl)CC2)ccc1-c1c(C)c(=O)[nH]c(=O)n1C,ADRA1A,"ligand displacement, radioligand",,,0.93
CCN(CC)C(C)CN1c2ccccc2Sc2ccccc21 (stereo not shown),SQLE,"enzyme activity, inhibitor",,,0.65
Cc1cc(Oc2ncccc2CN2CCN(CCc3ccccc3)CC2)ccc1-c1c(C)c(=O)[nH]c(=O)n1C,ADRA1A,"ligand displacement, radioligand",,,0.296
O=C[C@H](O)[C@@H](O)[C@H](O)[C@H](O)COP(=O)(O)O,"Hexokinase HKDC1 (Homo sapiens, UniProt Q2TB90)","enzyme activity, inhibitor",,pH 8,3400
COc1cc2c3c(c1OC)-c1c(OC)ccc(-c4ccc(C#N)cc4)c1CC3N(C)CC2 (stereo not shown),ADRA1A,"cell-free assay, radioligand",,,0.322
Cc1cc(Oc2ncccc2CN2CCN(c3ccccc3[N+](=O)[O-])CC2)ccc1-c1c(C)c(=O)[nH]c(=O)n1C,ADRA1A,"ligand displacement, radioligand",,,1.98
N#Cc1ccc2c(c1)N(CCCN1CCC(O)CC1)c1ccccc1S2,SQLE,"enzyme activity, inhibitor",,,0.69
COc1cc2c3c(c1OC)-c1c(OC)ccc(N4CCOCC4)c1CC3N(C)CC2 (stereo not shown),ADRA1A,"cell-free assay, radioligand",,,0.643
COc1ccc(Cl)cc1N1CCN(Cc2cccnc2Oc2ccc(-c3c(C)c(=O)[nH]c(=O)n3C)c(C)c2)CC1,ADRA1A,"ligand displacement, radioligand",,,0.353
COc1cc(O)c2c(c1)oc(=O)c1c3cc(O)c(O)cc3oc21,"Alpha-glucosidase MAL12 (MAL12, Saccharomyces cerevisiae S288c, UniProt P53341)","enzyme activity, inhibitor",,,30
CCOC(=O)[C@@]12C[C@@H]1[C@@H](n1cnc3c(NCc4cccc(Cl)c4)nc(C#Cc4ccc(Cl)s4)nc31)[C@H](O)[C@@H]2O,Tspo,"cell-free assay, radioligand",,,0.51
O=c1cc(-c2ccc(O)cc2)oc2cc(O[C@@H]3O[C@H](CO)[C@@H](O)[C@H](O)[C@H]3O)cc(O)c12,SQLE,"enzyme activity, inhibitor",,,0.66
OC[C@@]12C[C@@H]1[C@@H](n1cnc3c(NC(C4CCC4)C4CCC4)nc(C#Cc4ccc(Cl)s4)nc31)[C@H](O)[C@@H]2O,Tspo,"cell-free assay, radioligand",,,0.67
COc1cc(C2Oc3cc([C@H]4Oc5cc(O)cc(O)c5C(=O)[C@@H]4O)ccc3OC2CO)ccc1O (stereo partly shown),SQLE,"enzyme activity, inhibitor",,,1.42
Cc1cc(Oc2ncccc2CN2CCN(c3cccc(Cl)c3Cl)CC2)ccc1-c1c(C)c(=O)[nH]c(=O)n1C,ADRA1A,"ligand displacement, radioligand",,,1.93
C=CC(=O)N1C[C@H](Nc2ncnc3[nH]ccc23)CC[C@@H]1C,"Solute carrier family 22 member 6 (SLC22A6, Homo sapiens, UniProt Q4U2R8)","transporter uptake, inhibitor",HEK293,pH 7.4,156
